Our source for the IC50 values is ChEMBL document CHEMBL1926515, “Synthesis and QSAR study of novel cytotoxic spiro[3H-indole-3,2'(1'H)-pyrrolo[3,4-c]pyrrole]-2,3',5'(1H,2'aH,4'H)-triones” (Eur J Med Chem, 2012).

Holding throughout (assay type): functional, cell-based
The test system of one assay is MCF7. Description: Cytotoxicity against human MCF7 cells after 48 hrs by sulforhodamine B assay. Conditions: MCF7, 48 h. An outline of the steps:
(§1)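 Cells were seeded at 5×10^4–10^5 per well and allowed to attach for 24 h. Cells were then fixed and SRB-stained, washed with acetic acid, and the dye was recovered in Tris-EDTA for A564. Surviving fraction = OD treated/OD control. IC50 was taken as 50% growth inhibition relative to control, from mean values. Doxorubicin served as reference.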

For another assay, the system named is HCT-116. As to the kind of experiment: Cytotoxicity against human HCT116 cells after 48 hrs by sulforhodamine B assay. Conditions: HCT-116, 48 h. The method in brief: as §1
The next assay concerns HepG2. Description: Cytotoxicity against human HepG2 cells after 48 hrs by sulforhodamine B assay. The settings on record: HepG2, 48 h. An outline of the steps: as §1
(In SRB staining, fixed cells bind dye roughly in proportion to their protein.)

Turning to `COc1ccc2c(c1)C1(C(=O)N2)C2C(=O)N(c3ccccc3)C(=O)C2CN1C` (configuration not stated), the concentration for half-maximal inhibition (IC50) in the assay with MCF7 stood at 44.8 µM; with HCT-116 it was 34.1 µM; in the assay on HepG2 it was 44.2 µM.

In the case of `COc1ccc(N2C(=O)C3CN(C)C4(C(=O)Nc5ccc(OC)cc54)C3C2=O)cc1` (configuration not stated), the IC50 in the assay on MCF7 amounted to 42.7 µM; with HCT-116, 40.9 µM; in the assay on HepG2, 49.7 µM.

For `CN1CC2C(=O)N(c3ccc(Cl)cc3)C(=O)C2C12C(=O)Nc1ccc(Cl)cc12` (configuration not stated), the values for the half-inhibitory concentration (IC50) in the assay on MCF7, in the assay with HCT-116 and in the assay with HepG2 were 40.6 µM, 35.5 µM and 29.2 µM, respectively.

`COc1ccc(N2C(=O)C3CN(C)C4(C(=O)Nc5ccc(Cl)cc54)C3C2=O)cc1` (configuration not stated): the IC50 in the assay on MCF7 worked out at 38.1 µM; in the assay on HCT-116, 41 µM; in the assay on HepG2, 28.9 µM.

In the case of `COc1ccc2c(c1)C1(C(=O)N2)C2C(=O)N(c3ccc(Cl)cc3)C(=O)C2CN1C` (configuration not stated), the values for the 50% inhibitory concentration (IC50) in the assay with MCF7, in the assay on HCT-116 and in the assay with HepG2 were 38.7 µM, 47.4 µM and 43.4 µM, respectively.

Consider `CN1CC2C(=O)N(c3ccc(F)cc3)C(=O)C2C12C(=O)Nc1ccc(Cl)cc12` (configuration not stated), for which the IC50 with MCF7 is 89.9 µM; with HCT-116, 73.3 µM; in the assay on HepG2 it was 41.1 µM.

Consider `CN1CC2C(=O)N(c3ccccc3)C(=O)C2C12C(=O)Nc1ccccc12` (configuration not stated), for which the values for the IC50 with MCF7, with HCT-116 and with HepG2 were 35.6 µM, 63.7 µM and 32.9 µM, respectively.

In the case of `CN1CC2C(=O)N(c3ccccc3)C(=O)C2C12C(=O)Nc1ccc(Cl)cc12` (configuration not stated), the half-inhibitory concentration (IC50) in the assay with MCF7 is 38.7 µM; in the assay with HCT-116, 33 µM; in the assay with HepG2 it was 33 µM.

`COc1cccc2c1C(=O)c1c(O)c3c(c(O)c1C2=O)C[C@@](O)(C(=O)CO)C[C@@H]3O[C@H]1C[C@H](N)[C@H](O)[C@H](C)O1` [DOXORUBICIN]: the IC50 with HCT-116 is 6.86 µM; in the assay with HepG2, 7.36 µM.

Regarding `Cc1ccc(N2C(=O)C3CN(C)C4(C(=O)Nc5ccccc54)C3C2=O)cc1` (configuration not stated), the half-inhibitory concentration (IC50) in the assay with MCF7 was 37.6 µM; with HCT-116 it was 46.1 µM; in the assay with HepG2, 77.1 µM.

Turning to `COc1ccc(N2C(=O)C3CN(C)C4(C(=O)Nc5ccccc54)C3C2=O)cc1` (configuration not stated), the IC50 amounted to 48 µM in the assay with MCF7, 53.6 µM in the assay on HCT-116 and 72.5 µM in the assay with HepG2.

Take `CN1CC2C(=O)N(c3ccc(Cl)cc3)C(=O)C2C12C(=O)Nc1ccccc12` (configuration not stated): the IC50 in the assay with MCF7 worked out at 43 µM; in the assay on HCT-116 it was 36.8 µM; in the assay with HepG2 it was 32.4 µM.

As for `CN1CC2C(=O)N(c3ccc(F)cc3)C(=O)C2C12C(=O)Nc1ccccc12` (configuration not stated), the half-inhibitory concentration (IC50) turned out to be 33.9 µM with MCF7, 42.4 µM in the assay with HCT-116 and 87.3 µM with HepG2.

`Cc1ccc(N2C(=O)C3CN(C)C4(C(=O)Nc5ccc(Cl)cc54)C3C2=O)cc1` (configuration not stated): the IC50 in the assay on MCF7 was 49.9 µM; in the assay with HCT-116 it was > 126 µM; in the assay on HepG2 it was 63.2 µM.

In the case of `COc1ccc2c(c1)C1(C(=O)N2)C2C(=O)N(c3ccc(F)cc3)C(=O)C2CN1C` (configuration not stated), the half-inhibitory concentration (IC50) in the assay with MCF7 turned out to be 44 µM; with HCT-116 it was 31.3 µM; in the assay with HepG2, 27.7 µM.

Turning to `COc1ccc2c(c1)C1(C(=O)N2)C2C(=O)N(c3ccc(C)cc3)C(=O)C2CN1C` (configuration not stated), the values for the IC50 in the assay with MCF7, in the assay on HCT-116 and in the assay with HepG2 were 46.8 µM, 46.2 µM and 12.2 µM, respectively.

As a reminder, the IC50 is the point on the concentration scale where inhibition reaches its midpoint. High values mean a need for much substance, low ones inhibition by little substance.
